The text below walks through data of PubChem BioAssay.

A short description of experiment [1]: Her2 expression decrease, cell viability multiplex – SKBR3 breast tumor cells, AlphaScreen, ATP viability, primary screen (AID 461;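 active = Her2 level under about 52% in both replicate screens, with viability over 70% of control, limit read from the data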;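 as to Her2 level: lower value means less Her2 protein in the cells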;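 as to viability: percent of carrier control wells set as 100% viability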). The note with it: SKBR3 Her2 protein level, 18-24 h, measured here: SKBR3 viability, ATP luminescence, at 10 µM.
The target of experiment [2] is Receptor tyrosine-protein kinase erbB-2 (Homo sapiens) (UniProt P04626). The experiment is described as above. As to conditions: 18-24 h, at 10 µM, stronger effect = lower value.
Experiment [3] can be described thus: reduced viability of SK-BR-3 breast cancer cells – cell-based, 24 h, human, pilot screen (AID 572;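 active = viability at or below 10% of carrier control in both of two separate runs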;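 also: compound exposure lasted between 18 and 24 h rather than exactly 24 h; 100% = carrier-treated control wells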). The note with it: SK-BR-3 viability, CellTiter-Glo luminescence, at 10 µM, stronger effect = lower value.
A short description of experiment [4]: HUVEC growth inhibition – cell-based, human, primary screen (AID 575;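 active = viability at or below 30% in both replicate assays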;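 also: 100% = median of untreated cell wells with 0.1% DMSO on each plate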). The note with it: HUVEC proliferation, CellTiter-Glo luminescence, 72 h; at 10 µM; stronger effect = lower value. A digest of the protocol:
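Assay system: Primary human umbilical vein endothelial cells | Quantity: 1250 cells per well | Medium: Supplemented EBM, 2% fetal bovine serum | Detection: CellTiter-Glo luminescence measuring cellular ATP | Read-out: % viability vs DMSO wells | Plate: Collagen-coated 384-well format | Times: 72 h exposure, 37 °C, 5% CO2, 30 min RT equilibration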

Experiment [5] can be described thus: H69AR cell proliferation blockers – human, duplicate replicates, primary screen (AID 580;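 active = viability at or under a set limit in both replicates, limit being median viability minus 3 SD, cut at about 48% in these data, passing the limit was not always enough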;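 also: 100% = mean luminescence of untreated wells and 0% = no signal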). The note with it: H69AR lung tumor cells viability, ATP luminescence, 72 h; at 10 µM; stronger effect = lower value.
A short description of experiment [6]: MRP1 drug-resistance reversers in H69AR cells – cell-based, doxorubicin co-treatment, pilot screen (AID 601;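 active = viability loss from added drug above about 55%, and viability with drug at most 40%, in both replicates, limit read from the data, passing the limit was not always enough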). As to conditions: CellTiter-Glo, 72 h, at 10 µM; for differential viability (reversal): stronger effect = higher value.
Experiment [7] in a line: yeast transport mutant growth inhibition pilot in 384-well plates, post-Golgi transport modulator project (AID 636; in the data active = inhibition above about 31%). As to conditions: absorbance 615 nm, about 18 h, stronger effect = higher value.
Experiment [8] is described as follows: growth suppression of yeast trafficking mutant, preliminary HTS, modulators of trafficking downstream of Golgi apparatus project, 1536-format plate, OD 615 nm (AID 637). As to conditions: yeast transport mutant growth, absorbance 615 nm, 18 h; stronger effect = higher value.
Where [9] appears, read: H69AR cells + 2 uM doxorubicin, measured here: viability with 2 uM doxorubicin, stronger effect = lower value.
[10] abbreviates: H69AR cells, compound alone cytotoxicity.

Structures are written as SMILES. Activity calls are given as the source filed them. Rule as the data show it, unless noted: active = inhibition above about 30%; inactive = the rest.

Sequence of Receptor tyrosine-protein kinase erbB-2 (Homo sapiens) (P04626 whole entry, looked up): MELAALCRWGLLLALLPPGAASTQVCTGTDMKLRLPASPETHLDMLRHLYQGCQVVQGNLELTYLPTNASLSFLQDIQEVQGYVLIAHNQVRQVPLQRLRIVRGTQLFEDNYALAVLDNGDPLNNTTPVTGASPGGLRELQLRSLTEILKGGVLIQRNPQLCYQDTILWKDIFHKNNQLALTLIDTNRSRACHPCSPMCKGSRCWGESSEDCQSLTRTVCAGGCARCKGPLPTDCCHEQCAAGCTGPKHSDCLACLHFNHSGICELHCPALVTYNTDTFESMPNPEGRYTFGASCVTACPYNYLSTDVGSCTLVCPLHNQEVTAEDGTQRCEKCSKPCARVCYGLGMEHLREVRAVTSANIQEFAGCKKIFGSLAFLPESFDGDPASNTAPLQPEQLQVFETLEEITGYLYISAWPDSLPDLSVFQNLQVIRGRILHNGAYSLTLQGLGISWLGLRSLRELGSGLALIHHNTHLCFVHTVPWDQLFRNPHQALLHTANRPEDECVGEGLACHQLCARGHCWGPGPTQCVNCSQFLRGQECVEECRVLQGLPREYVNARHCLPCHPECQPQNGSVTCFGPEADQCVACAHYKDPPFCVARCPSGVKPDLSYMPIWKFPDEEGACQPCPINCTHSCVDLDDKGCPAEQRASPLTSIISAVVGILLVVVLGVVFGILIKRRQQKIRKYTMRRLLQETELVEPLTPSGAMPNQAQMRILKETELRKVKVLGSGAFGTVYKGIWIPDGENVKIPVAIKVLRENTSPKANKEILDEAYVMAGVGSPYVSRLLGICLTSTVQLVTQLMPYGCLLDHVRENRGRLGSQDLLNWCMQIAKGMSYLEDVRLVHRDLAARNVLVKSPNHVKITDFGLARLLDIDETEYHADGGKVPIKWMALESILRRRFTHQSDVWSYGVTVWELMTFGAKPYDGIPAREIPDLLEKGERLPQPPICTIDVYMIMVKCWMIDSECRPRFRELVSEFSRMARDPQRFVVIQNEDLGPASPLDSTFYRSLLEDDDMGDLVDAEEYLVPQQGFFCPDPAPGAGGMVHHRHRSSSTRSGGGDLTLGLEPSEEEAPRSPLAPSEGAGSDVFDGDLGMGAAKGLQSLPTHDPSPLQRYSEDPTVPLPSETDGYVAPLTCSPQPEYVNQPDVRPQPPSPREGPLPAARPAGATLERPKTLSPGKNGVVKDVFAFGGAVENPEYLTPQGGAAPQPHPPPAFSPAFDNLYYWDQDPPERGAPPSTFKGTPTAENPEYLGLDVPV

Turning to `COc1ccccc1N(CC(=O)NCc1ccccc1)S(C)(=O)=O`, the viability in experiment [1] is 103%; in experiment [3] it was 103% (inactive); in experiment [4], 106% (inactive); in experiment [5] it was 97% (inactive); in experiment [6] (setting [9]) it was 93.9%; in experiment [6] (setting [10]), 97%. Besides, in experiment [2], the Her2 level was 92.5% (inactive). In addition, the differential viability (reversal) in experiment [6] (H69AR cells + 2 uM doxorubicin) was 3.07% (inactive). The inhibition in experiment [7] is -9.19% (inactive); in experiment [8] it was -7.33% (inactive).

For the compound `Cc1onc(-c2ccccc2Cl)c1C(=O)NCc1cccnc1`, the viability is 103% in experiment [1]; 103% (inactive) in experiment [3]; 110% (inactive) in experiment [4]; 94.5% (inactive) in experiment [5]; 85.4% in experiment [6] (setting [9]); 94.5% in experiment [6] (setting [10]). Besides, the Her2 level in experiment [2] is 102% (inactive). Also, the differential viability (reversal) in experiment [6] (H69AR cells + 2 uM doxorubicin) was 9.16% (inactive). For the same compound, the inhibition in experiment [7] is -4.8% (inactive); in experiment [8], 6.13% (inactive).

For the compound `CCOc1ccc(NC(=O)CN2CCN(CC(=O)Nc3ccc(F)c(F)c3)CC2)cc1`, the viability in experiment [1] was 95%; in experiment [3], 95% (inactive); in experiment [4], 89.3% (inactive); in experiment [5], 79.8% (inactive); in experiment [6] (setting [9]), 57.1%; in experiment [6] (setting [10]) it was 79.8%. The Her2 level in experiment [2] was 102% (inactive). Moreover, in experiment [6] (H69AR cells + 2 uM doxorubicin), the differential viability (reversal) was 22.7% (inactive). The inhibition in experiment [7] was -3.6% (inactive); in experiment [8] it was 4.92% (inactive).

As to `Nc1c(C2=NCCO2)nnn1Cc1ccccc1`, the viability in experiment [1] was 118%; in experiment [3] it was 118% (inactive); in experiment [4], 94% (inactive); in experiment [5], 87.3% (inactive); in experiment [6] (setting [9]), 87%; in experiment [6] (setting [10]), 87.3%. The Her2 level in experiment [2] was 95.5% (inactive). For the same compound, the differential viability (reversal) in experiment [6] (H69AR cells + 2 uM doxorubicin) is 0.315% (inactive). The inhibition in experiment [7] was -3.42% (inactive); in experiment [8], 3.28% (inactive).

With `Cc1cc2ncn(C(=O)c3c(-c4ccccc4)noc3C)c2cc1C`, the viability in experiment [1] was 102%; in experiment [3], 102% (inactive); in experiment [4], 76.8% (inactive); in experiment [5], 81.8% (inactive); in experiment [6] (setting [9]), 77.7%; in experiment [6] (setting [10]) it was 81.8%. In addition, the Her2 level in experiment [2] was 110% (inactive). The differential viability (reversal) in experiment [6] (H69AR cells + 2 uM doxorubicin) was 4.1% (inactive). Besides, the inhibition is 0.13% (inactive) in experiment [7] and -6.23% (inactive) in experiment [8].

For the compound `O=C1CN=C(Nc2cccc(C(F)(F)F)c2)N1C1CCCC1`, the viability was 97% in experiment [1]; 97% (inactive) in experiment [3]; 101% (inactive) in experiment [4]; 82.5% (inactive) in experiment [5]; 97.7% in experiment [6] (setting [9]); 82.5% in experiment [6] (setting [10]). Further, the Her2 level in experiment [2] was 119% (inactive). For the same compound, in experiment [6] (H69AR cells + 2 uM doxorubicin), the differential viability (reversal) was -15.2% (inactive). For the same compound, the inhibition is -3.33% (inactive) in experiment [7] and -1.8% (inactive) in experiment [8].

Turning to `Cn1c(=O)[nH]c(=O)c2c1nc(N(CCO)Cc1ccccc1)n2Cc1ccccc1Cl`, the viability in experiment [1] is 90.5%; in experiment [3] it was 90.5% (inactive); in experiment [4] it was 80.2% (inactive); in experiment [5] it was 81.6% (inactive); in experiment [6] (setting [9]), 55.6%; in experiment [6] (setting [10]), 81.6%. Further, the Her2 level in experiment [2] is 82.5% (inactive). Moreover, the differential viability (reversal) in experiment [6] (H69AR cells + 2 uM doxorubicin) is 26% (inactive). Further, the inhibition in experiment [7] was -5.47% (inactive); in experiment [8], 3.44% (inactive).

For the compound `O=C1CCN(C(=O)c2ccccc2)C2CCCCC12` (stereo not given), the viability in experiment [1] was 98%; in experiment [3] it was 98% (inactive); in experiment [4] it was 105% (inactive); in experiment [5], 90.3% (inactive); in experiment [6] (setting [9]) it was 91.1%; in experiment [6] (setting [10]) it was 90.3%. Further, the Her2 level in experiment [2] was 124% (inactive). Also, the differential viability (reversal) in experiment [6] (H69AR cells + 2 uM doxorubicin) is -0.825% (inactive). Further, the inhibition in experiment [7] was -4.55% (inactive); in experiment [8], -11% (inactive).

As to `O=C(OCN1C(=O)c2ccccc2C1=O)c1ccc2c(=O)n3c(nc2c1)CCC3`, the viability in experiment [1] is 109%; in experiment [3] it was 109% (inactive); in experiment [4], 112% (inactive); in experiment [5] it was 96.7% (inactive); in experiment [6] (setting [9]), 97.2%; in experiment [6] (setting [10]), 96.7%. In addition, in experiment [2], the Her2 level was 85.5% (inactive). In addition, the differential viability (reversal) in experiment [6] (H69AR cells + 2 uM doxorubicin) was -0.565% (inactive). In addition, the inhibition in experiment [7] was -4.73% (inactive); in experiment [8] it was 14.8% (inactive).

Consider `CC(CN1CCN(C)CC1)OC(=O)c1ccc(Cl)cc1Cl` (stereo not given), for which the viability is 127% in experiment [1]; 127% (inactive) in experiment [3]; 88.6% (inactive) in experiment [4]; 102% (inactive) in experiment [5]; 88.2% in experiment [6] (setting [9]); 102% in experiment [6] (setting [10]). Also, in experiment [2], the Her2 level is 90.5% (inactive). Besides, in experiment [6] (H69AR cells + 2 uM doxorubicin), the differential viability (reversal) is 14% (inactive). Besides, the figures for the inhibition in experiment [7] and in experiment [8] were -4.53% (inactive) and 10% (inactive), respectively.

Turning to `COC(=O)Nc1nc2c(C)cccc2s1`, the viability in experiment [1] was 114%; in experiment [3], 114% (inactive); in experiment [4], 56.1% (inactive); in experiment [5], 85.4% (inactive); in experiment [6] (setting [9]), 73.5%; in experiment [6] (setting [10]) it was 85.4%. In experiment [2], the Her2 level was 88% (inactive). For the same compound, in experiment [6] (H69AR cells + 2 uM doxorubicin), the differential viability (reversal) is 11.9% (inactive). For the same compound, the inhibition is 1.18% (inactive) in experiment [7] and 8.33% (inactive) in experiment [8].

Regarding `CCOC(=O)C1CCCN(CCC(C)c2ccccc2)C1` (stereo not given), the viability is 94% in experiment [1]; 94% (inactive) in experiment [3]; 106% (inactive) in experiment [4]; 95.7% (inactive) in experiment [5]; 84.3% in experiment [6] (setting [9]); 95.7% in experiment [6] (setting [10]). In experiment [2], the Her2 level is 84.5% (inactive). In addition, the differential viability (reversal) in experiment [6] (H69AR cells + 2 uM doxorubicin) was 11.3% (inactive). In addition, the inhibition in experiment [7] is -6.8% (inactive); in experiment [8], 4.1% (inactive).

As for `O=C(C1CC1)N1CCC(c2nc(-c3ccc(S(=O)(=O)NCC4CCCO4)cc3)no2)CC1` (stereo not given), the viability is 74.5% in experiment [1]; 74.5% (inactive) in experiment [3]; 54.7% (inactive) in experiment [4]; 90.6% (inactive) in experiment [5]; 99.9% in experiment [6] (setting [9]); 90.6% in experiment [6] (setting [10]). The Her2 level in experiment [2] was 114% (inactive). Moreover, in experiment [6] (H69AR cells + 2 uM doxorubicin), the differential viability (reversal) was -9.35% (inactive). The results for the inhibition in experiment [7] and in experiment [8] were 0.41% (inactive) and -0.82% (inactive), respectively.

Turning to `CCn1ncc(C2=NOC(C(=O)NCc3ccccc3)C2)c1C` (stereo not given), the viability in experiment [1] is 91%; in experiment [3], 91% (inactive); in experiment [4], 43.2% (inactive); in experiment [5] it was 27.5% (active); in experiment [6] (setting [9]) it was 60.4%; in experiment [6] (setting [10]), 27.5%. In experiment [2], the Her2 level is 82.5% (inactive). In experiment [6] (H69AR cells + 2 uM doxorubicin), the differential viability (reversal) was -33% (inactive). The inhibition in experiment [7] is -6.18% (inactive); in experiment [8], -1.9% (inactive).

Turning to `CCN(C(=O)CCc1nc(-c2ccccc2F)no1)c1cc(OC)ccc1OC`, the viability in experiment [1] is 87.5%; in experiment [3], 87.5% (inactive); in experiment [4] it was 68.1% (inactive); in experiment [5] it was 92.4% (inactive); in experiment [6] (setting [9]) it was 94.8%; in experiment [6] (setting [10]) it was 92.4%. For the same compound, the Her2 level in experiment [2] was 130% (inactive). In experiment [6] (H69AR cells + 2 uM doxorubicin), the differential viability (reversal) was -2.4% (inactive). The values for the inhibition in experiment [7] and in experiment [8] were 1.71% (inactive) and 0.33% (inactive), respectively.

`CCSc1nnc(NC(=O)CSc2nnc(Cc3cccn3C)n2-c2ccc(C)cc2)s1`: the viability was 95.5% in experiment [1]; 95.5% (inactive) in experiment [3]; 78.4% (inactive) in experiment [4]; 88.8% (inactive) in experiment [5]; 96.1% in experiment [6] (setting [9]); 88.8% in experiment [6] (setting [10]). In addition, in experiment [2], the Her2 level was 108% (inactive). Moreover, the differential viability (reversal) in experiment [6] (H69AR cells + 2 uM doxorubicin) was -7.38% (inactive). In addition, the inhibition in experiment [7] was -1.56% (inactive); in experiment [8], -5.24% (inactive).
